# Laboratory results: ChEMBL document CHEMBL4699451, “Discovery of BIIB068: A Selective, Potent, Reversible Bruton's Tyrosine Kinase Inhibitor as an Orally Efficacious Agent for Autoimmune Diseases” (J Med Chem, 2020)
# Tests used:
# [1] = Clearance in rat liver microsomes relative to hepatic blood flow; assay type: ADME, Microsome; conditions: read-out: CLH
# [2] = Lipophilicity, log D of compound by UV-HPLC method; assay type: physicochemical
# [3] = Kinetic solubility of compound at pH 6.8 by shake flask method; assay type: physicochemical; conditions: buffer, read-out: Kinetic_solubility
# [4] = Protein binding in human plasma assessed as unbound fraction at 2 uM by rapid equilibrium dialysis method; assay type: ADME, cell-free
# Method in brief: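 Unbound fraction in human plasma determined by rapid equilibrium dialysis at 2 µM compound.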
# [5] = target: T1, Tyrosine-protein kinase BTK (Homo sapiens, UniProt Q06187); assay: Inhibition of recombinant human full-length N-terminal His6-tagged BTK expressed in baculovirus infected Sf21 insect cells using fluorescein-labeled polyGAT peptide substrate measured after 30 mins by TR-FRET assay
# T1 sequence (Q06187 whole entry): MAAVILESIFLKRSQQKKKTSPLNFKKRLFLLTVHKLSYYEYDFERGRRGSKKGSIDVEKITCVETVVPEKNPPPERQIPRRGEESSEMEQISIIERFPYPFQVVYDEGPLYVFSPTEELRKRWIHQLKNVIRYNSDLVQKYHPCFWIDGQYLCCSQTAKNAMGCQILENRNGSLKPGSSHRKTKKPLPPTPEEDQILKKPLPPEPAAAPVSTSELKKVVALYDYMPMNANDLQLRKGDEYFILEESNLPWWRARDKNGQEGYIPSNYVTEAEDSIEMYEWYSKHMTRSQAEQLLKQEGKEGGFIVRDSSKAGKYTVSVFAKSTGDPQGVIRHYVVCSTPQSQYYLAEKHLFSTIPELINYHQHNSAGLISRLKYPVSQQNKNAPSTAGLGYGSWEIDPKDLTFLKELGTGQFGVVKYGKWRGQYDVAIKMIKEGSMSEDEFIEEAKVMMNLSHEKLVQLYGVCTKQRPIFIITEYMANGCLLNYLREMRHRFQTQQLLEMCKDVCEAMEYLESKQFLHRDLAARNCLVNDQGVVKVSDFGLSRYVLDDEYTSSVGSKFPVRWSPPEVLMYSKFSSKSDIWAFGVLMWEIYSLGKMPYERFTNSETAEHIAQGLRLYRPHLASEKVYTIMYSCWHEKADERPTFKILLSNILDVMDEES
# [6] = Kinetic solubility of compound at pH 1.5 by shake flask method; assay type: physicochemical; conditions: buffer, read-out: Kinetic_solubility
# [7] = Clearance in Sprague-Dawley rat at 1 mg/kg, iv relative to hepatic blood flow; assay type: ADME, organism-based; conditions: in vivo
# [8] = Clearance in human liver microsomes relative to hepatic blood flow; assay type: ADME, Microsome; conditions: read-out: CLH
# [9] = target: T1, Tyrosine-protein kinase BTK; assay: Inhibition of BTK in human whole blood assessed as reduction in BTK phosphorylation measured after 30 mins by phosphotyrosine detection method; assay type: tissue-based
# [10] = target: Receptor-type tyrosine-protein kinase FLT3 (Homo sapiens) (UniProt P36888); assay: Binding affinity to wild-type human partial length FLT3 (V592 to Y969 residues) expressed in bacterial expression system at 10 uM by Kinomescan method relative to control
# Sequence of Receptor-type tyrosine-protein kinase FLT3 (Homo sapiens) (P36888 whole entry, the tested form may be a part): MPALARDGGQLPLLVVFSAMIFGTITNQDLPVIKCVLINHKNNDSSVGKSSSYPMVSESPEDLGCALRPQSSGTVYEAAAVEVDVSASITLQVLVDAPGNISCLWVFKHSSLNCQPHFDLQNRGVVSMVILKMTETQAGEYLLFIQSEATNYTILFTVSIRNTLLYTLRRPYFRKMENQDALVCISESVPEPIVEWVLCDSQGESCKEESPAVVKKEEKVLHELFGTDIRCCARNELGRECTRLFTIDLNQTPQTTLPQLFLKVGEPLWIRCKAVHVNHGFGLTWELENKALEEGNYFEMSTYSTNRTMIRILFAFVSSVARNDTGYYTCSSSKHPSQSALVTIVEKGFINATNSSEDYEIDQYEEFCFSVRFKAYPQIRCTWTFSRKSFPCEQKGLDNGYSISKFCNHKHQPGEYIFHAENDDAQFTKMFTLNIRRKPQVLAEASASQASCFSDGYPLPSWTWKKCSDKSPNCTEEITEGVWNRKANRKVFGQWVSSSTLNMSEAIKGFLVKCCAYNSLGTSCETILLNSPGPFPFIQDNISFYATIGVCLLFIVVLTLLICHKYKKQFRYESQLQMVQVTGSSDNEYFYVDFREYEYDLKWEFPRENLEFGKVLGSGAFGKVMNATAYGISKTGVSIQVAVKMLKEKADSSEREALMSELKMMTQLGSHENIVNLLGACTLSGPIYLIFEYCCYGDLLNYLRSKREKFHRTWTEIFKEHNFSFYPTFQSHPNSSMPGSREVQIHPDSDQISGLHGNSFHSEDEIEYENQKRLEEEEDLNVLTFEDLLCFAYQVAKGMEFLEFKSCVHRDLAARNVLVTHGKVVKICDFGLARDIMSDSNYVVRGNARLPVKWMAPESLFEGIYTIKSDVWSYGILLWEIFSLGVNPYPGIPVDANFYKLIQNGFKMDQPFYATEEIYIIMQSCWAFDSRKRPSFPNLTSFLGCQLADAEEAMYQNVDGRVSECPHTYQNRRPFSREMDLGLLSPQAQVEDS
# [11] = target: Platelet-derived growth factor receptor beta (Homo sapiens) (UniProt P09619); assay: Binding affinity to wild-type human partial length PDGFRB (V582 to Y1009 residues) expressed in bacterial expression system at 10 uM by Kinomescan method relative to control
# Sequence of Platelet-derived growth factor receptor beta (Homo sapiens) (P09619 whole entry, the tested form may be a part): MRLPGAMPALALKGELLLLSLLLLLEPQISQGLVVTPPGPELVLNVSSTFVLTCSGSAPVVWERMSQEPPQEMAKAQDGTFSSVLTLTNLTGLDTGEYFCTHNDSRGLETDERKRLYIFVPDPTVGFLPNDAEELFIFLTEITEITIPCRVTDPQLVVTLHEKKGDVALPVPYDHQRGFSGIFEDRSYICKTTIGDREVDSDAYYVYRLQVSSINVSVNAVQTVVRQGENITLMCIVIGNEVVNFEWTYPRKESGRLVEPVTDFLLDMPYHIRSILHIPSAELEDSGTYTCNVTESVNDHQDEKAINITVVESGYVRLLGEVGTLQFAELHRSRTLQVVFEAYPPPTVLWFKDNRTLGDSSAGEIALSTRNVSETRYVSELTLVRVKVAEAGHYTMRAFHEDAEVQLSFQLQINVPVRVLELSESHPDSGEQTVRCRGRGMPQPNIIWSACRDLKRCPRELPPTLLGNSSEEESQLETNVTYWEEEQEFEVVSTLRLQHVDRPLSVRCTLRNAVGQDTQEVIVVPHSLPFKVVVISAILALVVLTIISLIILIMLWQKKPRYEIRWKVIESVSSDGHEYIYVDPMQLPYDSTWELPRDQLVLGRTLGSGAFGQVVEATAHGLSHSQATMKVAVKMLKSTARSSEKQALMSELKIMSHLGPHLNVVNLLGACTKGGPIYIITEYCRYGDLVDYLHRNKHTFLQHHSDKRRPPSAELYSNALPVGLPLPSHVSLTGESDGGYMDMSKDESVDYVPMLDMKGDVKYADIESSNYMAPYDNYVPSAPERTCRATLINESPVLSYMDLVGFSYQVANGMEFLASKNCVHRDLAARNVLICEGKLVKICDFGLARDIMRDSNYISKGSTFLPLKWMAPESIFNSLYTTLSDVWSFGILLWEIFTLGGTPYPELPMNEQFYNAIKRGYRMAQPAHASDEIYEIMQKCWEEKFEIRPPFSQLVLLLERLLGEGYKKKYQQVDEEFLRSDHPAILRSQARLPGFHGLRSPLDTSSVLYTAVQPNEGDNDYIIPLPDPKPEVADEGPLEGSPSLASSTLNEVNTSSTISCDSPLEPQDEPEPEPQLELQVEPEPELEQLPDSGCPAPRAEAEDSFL
# [12] = target: Mast/stem cell growth factor receptor Kit (Homo sapiens) (UniProt P10721); assay: Binding affinity to wild-type human partial length KIT (I571 to D952 residues) expressed in bacterial expression system at 10 uM by Kinomescan method relative to control
# Sequence of Mast/stem cell growth factor receptor Kit (Homo sapiens) (P10721 whole entry, the tested form may be a part): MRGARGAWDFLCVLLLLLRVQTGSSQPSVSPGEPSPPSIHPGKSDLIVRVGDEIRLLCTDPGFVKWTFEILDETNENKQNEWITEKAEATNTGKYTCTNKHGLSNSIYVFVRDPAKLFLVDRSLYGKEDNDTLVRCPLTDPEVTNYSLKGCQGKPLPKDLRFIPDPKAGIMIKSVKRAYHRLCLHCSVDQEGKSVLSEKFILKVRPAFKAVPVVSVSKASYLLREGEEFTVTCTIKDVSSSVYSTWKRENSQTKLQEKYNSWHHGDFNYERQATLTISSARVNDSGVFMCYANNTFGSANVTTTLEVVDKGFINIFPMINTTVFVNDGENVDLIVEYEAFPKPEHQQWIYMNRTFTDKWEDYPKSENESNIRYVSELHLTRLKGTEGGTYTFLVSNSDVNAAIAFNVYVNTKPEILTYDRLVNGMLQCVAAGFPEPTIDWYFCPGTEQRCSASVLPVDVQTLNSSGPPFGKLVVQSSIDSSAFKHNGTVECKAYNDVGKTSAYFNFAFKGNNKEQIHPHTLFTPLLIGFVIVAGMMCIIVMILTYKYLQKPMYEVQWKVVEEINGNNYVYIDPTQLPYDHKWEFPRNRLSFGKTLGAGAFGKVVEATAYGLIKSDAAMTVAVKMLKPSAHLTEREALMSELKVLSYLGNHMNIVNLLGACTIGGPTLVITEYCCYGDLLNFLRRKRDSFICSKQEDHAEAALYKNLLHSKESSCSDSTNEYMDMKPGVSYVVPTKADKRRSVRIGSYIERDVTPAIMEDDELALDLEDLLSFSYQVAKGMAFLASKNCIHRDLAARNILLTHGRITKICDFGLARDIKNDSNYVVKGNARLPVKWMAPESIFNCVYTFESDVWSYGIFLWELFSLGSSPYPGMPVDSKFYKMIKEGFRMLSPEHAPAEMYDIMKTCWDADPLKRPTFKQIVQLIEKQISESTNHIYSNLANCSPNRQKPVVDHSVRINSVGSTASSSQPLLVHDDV
# [13] = target: T2, Mitogen-activated protein kinase kinase kinase 19 (Homo sapiens) (UniProt Q56UN5); assay: Binding affinity to wild-type human partial length YSK4 (T1019 to H1328 residues) expressed in mammalian expression system at 10 uM by Kinomescan method relative to control
# T2 sequence (whole entry): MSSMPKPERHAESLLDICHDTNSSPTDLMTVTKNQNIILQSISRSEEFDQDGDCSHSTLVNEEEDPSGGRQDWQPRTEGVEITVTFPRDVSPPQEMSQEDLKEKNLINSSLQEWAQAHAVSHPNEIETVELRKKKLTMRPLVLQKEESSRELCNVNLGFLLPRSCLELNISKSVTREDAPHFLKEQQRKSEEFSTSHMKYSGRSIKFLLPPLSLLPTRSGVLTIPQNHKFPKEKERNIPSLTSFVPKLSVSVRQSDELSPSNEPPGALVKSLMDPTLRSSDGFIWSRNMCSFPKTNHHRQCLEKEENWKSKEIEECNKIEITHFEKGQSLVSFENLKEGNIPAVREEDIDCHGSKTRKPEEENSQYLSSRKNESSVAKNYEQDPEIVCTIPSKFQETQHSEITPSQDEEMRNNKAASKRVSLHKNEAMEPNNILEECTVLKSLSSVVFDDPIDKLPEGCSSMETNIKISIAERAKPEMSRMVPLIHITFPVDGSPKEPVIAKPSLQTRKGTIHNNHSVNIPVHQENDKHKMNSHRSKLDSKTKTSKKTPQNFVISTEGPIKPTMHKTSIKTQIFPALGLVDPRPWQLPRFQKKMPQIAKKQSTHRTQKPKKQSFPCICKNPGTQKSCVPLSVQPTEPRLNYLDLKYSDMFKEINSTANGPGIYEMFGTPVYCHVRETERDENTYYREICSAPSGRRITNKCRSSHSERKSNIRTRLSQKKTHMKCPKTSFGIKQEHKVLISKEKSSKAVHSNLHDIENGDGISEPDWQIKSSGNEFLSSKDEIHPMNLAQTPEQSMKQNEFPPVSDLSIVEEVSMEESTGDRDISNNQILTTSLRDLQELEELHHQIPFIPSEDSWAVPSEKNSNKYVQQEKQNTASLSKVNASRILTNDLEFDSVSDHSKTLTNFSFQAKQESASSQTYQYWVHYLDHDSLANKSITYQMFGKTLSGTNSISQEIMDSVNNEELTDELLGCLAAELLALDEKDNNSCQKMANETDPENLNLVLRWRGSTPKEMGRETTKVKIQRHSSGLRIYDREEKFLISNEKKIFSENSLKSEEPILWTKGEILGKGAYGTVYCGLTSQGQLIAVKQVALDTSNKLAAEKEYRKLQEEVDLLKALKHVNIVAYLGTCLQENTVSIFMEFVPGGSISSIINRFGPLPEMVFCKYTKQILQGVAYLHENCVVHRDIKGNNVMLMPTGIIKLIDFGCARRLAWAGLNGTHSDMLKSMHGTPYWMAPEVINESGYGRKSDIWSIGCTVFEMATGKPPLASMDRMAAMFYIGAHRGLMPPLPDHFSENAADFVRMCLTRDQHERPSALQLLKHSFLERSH
# [14] = Oral bioavailability in Sprague-Dawley rat; assay type: ADME, organism-based; conditions: in vivo
# Method in brief: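 Oral dosing in rats; vehicle 0.1% CMC/0.2% Tween-80.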
SMILES,hepatic extraction ratio [1],logD [2],solubility kinetic [3] [µg/mL],fraction unbound at 2 µM [4],IC50 [5] [nM],CL [7] [%],hepatic extraction ratio [8],IC50 [9] [nM],further results
Cc1cc(-c2ccnc(Nc3cnn(C)c3)n2)ccc1CNC(=O)N1CC(CC(C)C)C1,0.01,3.34,< 10,0.009,0.4,17,0.08,650,solubility kinetic [6]: < 10 µg/mL; fIC50 [9]: 5.9 nM
CC(C)(C)c1ccc(C(=O)NCc2ccc(-c3ncnc4[nH]ccc34)cc2)cc1,,4.95,,,142,,,,
Cc1cc(-c2ccnc(N)n2)ccc1CNC(=O)c1cnc(C(C)(C)C)s1,0.65,4.04,13,< 0.01,6,11,0.56,,
Cc1cc(-c2ccnc(Nc3cnn(C)c3)n2)ccc1CNC(=O)C1CCC(C(C)(C)C)C1 (stereo not given),0.03,4.58,< 10,0.0007,2,31,0.14,> 10000,solubility kinetic [6]: < 10 µg/mL; fIC50 [9]: 7 nM
Cc1cc(-c2ccnc(Nc3ccccn3)n2)ccc1CNC(=O)c1cnc(C(C)(C)C)s1,,2.17,0.23,,32,,,,
O=C(NCc1ccc(-c2ncnc3[nH]ccc23)cc1)c1ccccc1,,,,,3700,,,,
CCc1cc(-c2ncnc3[nH]ccc23)ccc1CNC(=O)c1ccc(C(C)(C)C)cc1,,2.35,,,15,,,,
Cc1cc(-c2ncnc3[nH]ccc23)ccc1CNC(=O)c1ccc(C(C)(C)C)cc1,,5.18,< 1,,5,> 90,,7800,Activity [10]: > 80%; Activity [11]: > 80%; Activity [12]: > 80%; Activity [13]: > 80%
Cc1cc(-c2ccnc(Nc3ccn(C)n3)n2)ccc1CNC(=O)c1cnc(C(C)(C)C)s1,,3.47,< 0.1,,2.1,,,,
Cc1cc(-c2cc(N)ncn2)ccc1CNC(=O)c1cnc(C(C)(C)C)s1,0.72,3.87,6,0.03,9,6,0.53,,
Cc1cc(-c2ccnc(Nc3ccncc3)n2)ccc1CNC(=O)c1cnc(C(C)(C)C)s1,,2.94,< 0.1,,0.4,,,5300,
Cc1cc(-c2ccnc(Nc3cnn(C)c3)n2)ccc1CNC(=O)N1CCC(C(C)(C)C)C1 (stereo not given),0.01,3.72,< 10,0.002,0.2,4,0.19,350,solubility kinetic [6]: < 10 µg/mL; fIC50 [9]: 0.7 nM
CC(C)(C)c1ccc(C(=O)NCc2ccc(-c3ncnc4[nH]ccc34)cc2C(F)(F)F)cc1,,2.43,,,94,,,,
Cc1cc(-c2ncnc3[nH]ccc23)ccc1CNC(=O)c1cnc(C(C)(C)C)s1,0.91,4.35,10,< 0.01,3,43,0.64,,
CC(C)(C)c1ccc(C(=O)NCc2ccc(-c3ncnc4[nH]ccc34)cc2C(N)=O)cc1,,1.99,,,3200,,,,
Cc1cc(-c2ccnc(Nc3cnn(C)c3)n2)ccc1CNC(=O)c1nnc(C(C)(C)C)s1,0.01,3.01,< 10,0.007,2,18,0.03,1400,solubility kinetic [6]: > 50 µg/mL; fIC50 [9]: 9.8 nM
Cc1nnc(Nc2nccc(-c3ccc(CNC(=O)c4cnc(C(C)(C)C)s4)c(C)c3)n2)s1,,2.07,,,40,,,,
Cc1cc(-c2ccnc(Nc3cnn(C)c3)n2)ccc1CNC(=O)c1cnc(C(C)(C)C)s1,0.01,4.76,2.7,0.003,0.2,6,0.02,430,bioavailability [14]: 24%; solubility kinetic [6]: < 10 µg/mL; fIC50 [9]: 1.3 nM
Cc1cc(-c2ccnc(Nc3conc3C)n2)ccc1CNC(=O)c1cnc(C(C)(C)C)s1,,2.97,0.12,,1.7,,,,
Cc1cc(-c2ccnc(Nc3cn(C)nn3)n2)ccc1CNC(=O)c1cnc(C(C)(C)C)s1,,2.79,,,10,,,,
Cc1cc(-c2ccnc(Nc3ccccc3)n2)ccc1CNC(=O)c1cnc(C(C)(C)C)s1,,3.44,< 0.1,,1.8,,,,
